Measured values pooled from the literature.
Compare with care: the assays were run in different laboratories.
HTR2A: 5-hydroxytryptamine receptor 2A (HTR2A, Homo sapiens, UniProt P28223)
PPO3: PPO3 (Agaricus bisporus, UniProt C7FF04)

c1cncc([C@@H]2CCCN2)c1
inhibition (HTR2A; ligand displacement; 50 µM): -7.27%

COc1cc2c3c(c1OC)-c1c(OC)ccc(O)c1CC3N(C)CC2 (stereo not drawn)
inhibition (HTR2A; ligand displacement, radioligand; 10 µM): 36%

CN1CCC[C@H]1c1cccnc1
inhibition (Neuronal acetylcholine receptor; alpha4/beta2 (Rattus norvegicus, UniProt P09483+P12390); ligand displacement, radioligand; 50 µM): 97.6%

COc1cc(/C=C/C(=O)O)ccc1OCc1cn(CC(=O)Nc2ccc([N+](=O)[O-])cc2C)nn1
inhibition (PPO3; enzyme activity, inhibitor; 40 µM): 44.9%

COc1cc2c(cc1OC)-c1c(OC)c(OC)cc3c1[C@H](C2)N(C)CC3 (racemic)
inhibition (HTR2A; ligand displacement, radioligand; 10 µM): 34%

COc1cc(/C=C/C(=O)O)ccc1OCc1cn(CC(=O)Nc2ccccc2)nn1
inhibition (PPO3; enzyme activity, inhibitor; 40 µM): 10.4%

CC(C)CC(=O)OC[C@H]1O[C@@](C#N)(c2ccc3c(N)ncnn23)[C@H](O)[C@@H]1O
inhibition (Adenosine receptor A2a (ADORA2A, Homo sapiens, UniProt P29274); cell-free assay; 20 µM): 13%

COc1cc(/C=C/C(=O)O)ccc1OCc1cn(CC(=O)Nc2ccccc2[N+](=O)[O-])nn1
inhibition (PPO3; enzyme activity, inhibitor; 40 µM): 11.5%

COc1cc2c3c(c1OC)-c1c(cccc1OC)CC3N(C)CC2 (racemic)
inhibition (HTR2A; ligand displacement, radioligand; 10 µM): 42%
